# Results gathered from unrelated publications.
# Each line is one published result; the experiments were not run side by side.
# Target: Serine/threonine-protein kinase TBK1 (TBK1, Homo sapiens, UniProt Q9UHD2)
# Sequence (Q9UHD2 1-729, as in one of the studies): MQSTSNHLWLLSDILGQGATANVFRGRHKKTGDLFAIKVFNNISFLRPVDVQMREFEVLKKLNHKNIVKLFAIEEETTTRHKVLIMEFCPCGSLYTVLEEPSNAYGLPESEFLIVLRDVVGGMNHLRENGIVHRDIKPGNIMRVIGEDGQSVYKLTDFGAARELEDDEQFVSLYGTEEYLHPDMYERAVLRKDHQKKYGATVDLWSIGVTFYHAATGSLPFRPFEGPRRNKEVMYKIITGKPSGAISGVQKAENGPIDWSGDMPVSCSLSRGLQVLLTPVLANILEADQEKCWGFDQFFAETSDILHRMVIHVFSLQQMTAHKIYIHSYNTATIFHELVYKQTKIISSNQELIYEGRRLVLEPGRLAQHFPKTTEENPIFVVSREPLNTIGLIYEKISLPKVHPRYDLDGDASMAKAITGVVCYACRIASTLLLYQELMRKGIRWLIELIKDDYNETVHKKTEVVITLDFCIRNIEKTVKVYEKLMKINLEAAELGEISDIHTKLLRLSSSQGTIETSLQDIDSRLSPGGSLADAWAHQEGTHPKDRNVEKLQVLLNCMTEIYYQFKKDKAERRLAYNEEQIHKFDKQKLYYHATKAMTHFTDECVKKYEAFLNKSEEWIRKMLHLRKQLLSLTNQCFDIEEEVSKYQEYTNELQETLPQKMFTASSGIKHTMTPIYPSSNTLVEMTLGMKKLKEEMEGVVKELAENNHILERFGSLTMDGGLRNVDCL
SMILES,read-out,action,method,concentration,measurement,result
Cn1cncc1[C@](O)(COc1ccc(C#N)cc1-c1ccc(OC(F)(F)F)cc1)c1ccc(C#N)cc1,cell-free assay,,competition with immobilised ligand,1 µM,remaining binding,100%
Cn1cc(-c2cc(F)cc(N3CCn4c(cc5c4CCCC5)C3=O)c2CO)cc(Nc2ccc(N3CCN(C4COC4)CC3)cn2)c1=O,enzyme activity,inhibitor,,0.1 µM,inhibition,18%
N#CC1(c2ccccn2)CCN(Cc2cc(C(=O)O)c(=O)n3ccccc23)CC1,cell-free assay,,competition with immobilised ligand,1 µM,remaining binding,98%
COc1ncccc1-c1cnn2ccc(N3CCN(C(=O)OC(C)C)CC3)nc12,binding,,competition with immobilised ligand,1 µM,remaining binding,78%
C#Cc1n[nH]c2c(-c3cn(C(C)c4ccccn4)c(=O)[nH]c3=O)cc(F)cc12 (centres unmarked),enzyme activity,inhibitor,,1 µM,inhibition,6.5%
O=c1[nH]c2ccccc2n1C1CCN(Cc2ccc(-c3[nH]c4cc5ncnc5cc4nc3-c3ccccc3)cc2)CC1,cell-free assay,,,0.5 µM,remaining signal,92.7%
Cc1nn(C)cc1-c1nc2c(N3CCN(Cc4ccc(Cl)cc4)CC3)c(Cl)cnc2[nH]1,binding,,competition with immobilised ligand,1 µM,remaining binding,90%
C#Cc1n[nH]c2c(-c3cn([C@@H](C)c4ccccc4)c(=O)[nH]c3=O)cc(F)cc12,enzyme activity,inhibitor,,0.1 µM,inhibition,4.4%
COc1cc(Nc2ncc(F)c(Nc3ccc4c(n3)NC(=O)C(C)(C)O4)n2)cc(OC)c1OC,binding,,,10 µM,inhibition,100%
Cn1cc(-c2cccc(N3CCc4c(sc5c4CC(C)(C)C5)C3=O)c2CO)cc(Nc2ccncn2)c1=O,enzyme activity,inhibitor,,1 µM,inhibition,4%
CC(C)(C)c1cc(C=C(C#N)C#N)cc(Br)c1O,enzyme activity,inhibitor,,0.5 µM,remaining activity,90.2%
